The target of assay [1] is T1, Estrogen receptor (Homo sapiens) (UniProt P03372).
T1 sequence (whole entry): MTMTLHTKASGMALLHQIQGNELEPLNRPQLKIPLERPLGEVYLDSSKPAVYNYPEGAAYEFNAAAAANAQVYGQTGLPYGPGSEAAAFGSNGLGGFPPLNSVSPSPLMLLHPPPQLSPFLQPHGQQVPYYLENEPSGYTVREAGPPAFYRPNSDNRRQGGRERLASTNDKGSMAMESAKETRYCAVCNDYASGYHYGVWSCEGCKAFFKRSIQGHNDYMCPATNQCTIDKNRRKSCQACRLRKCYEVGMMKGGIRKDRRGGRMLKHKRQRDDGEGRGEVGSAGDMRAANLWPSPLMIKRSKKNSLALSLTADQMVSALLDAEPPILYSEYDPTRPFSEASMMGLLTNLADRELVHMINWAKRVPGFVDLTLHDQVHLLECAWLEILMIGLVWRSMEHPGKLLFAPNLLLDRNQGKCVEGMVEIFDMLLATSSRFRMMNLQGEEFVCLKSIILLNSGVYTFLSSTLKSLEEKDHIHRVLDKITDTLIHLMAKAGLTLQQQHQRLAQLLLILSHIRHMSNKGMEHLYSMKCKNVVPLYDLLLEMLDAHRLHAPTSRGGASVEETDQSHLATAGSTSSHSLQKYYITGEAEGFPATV
Briefly: Antiestrogenic activity at human recombinant estrogen receptor alpha assessed as inhibition of recruitment of LxxLL-containing coactivators after 30 mins by ELISA in presence of estradiol. Background: In an ELISA, binding on a coated surface is turned into a signal by an enzyme label.

For assay [2], the target named is T1, Estrogen receptor (Homo sapiens). The experiment in a line: Antiestrogenic activity at human recombinant estrogen receptor alpha assessed as inhibition of recruitment of LxxLL-containing coactivators after 30 mins by ELISA in absence of estradiol.
Assay [3] has the same target. The experiment in a line: Binding affinity to estrogen receptor alpha in human MCF7 cells assessed as inhibition of [3H]E2 accumulation after 45 mins by whole cell competition binding assay. The assay is classed as cell-based. A digest of the protocol: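 Intact MCF-7 cells incubated 45 min with [3H]E2 at 1 nM, alone (control) or with competitor at 1 nM to 1 µM; cellular [3H]E2 accumulation measured, with unlabeled E2 as reference.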

Assay [4] deals with MCF7. Briefly: Antiproliferative activity against estradiol-stimulated human MCF7 cells after 3 days at 10 nM by crystal violet staining. The assay is classed as functional, cell-based.
The test system of assay [5] is MCF7. Briefly: Antiproliferative activity against human MCF7 cells after 3 days at 10 nM by crystal violet staining. The assay is classed as functional, cell-based.
Assay [6] concerns MCF7. The experiment in a line: Down regulation of estrogen receptor alpha expression in human MCF7 cells after 24 hrs by Western blot analysis. The assay is classed as functional, cell-based. A digest of the protocol:
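MCF-7 breast carcinoma cells exposed to increasing concentrations of each compound for 24 h, with untreated control cultures kept in parallel. Equal amounts of solubilized protein were analysed for ERα by Western blotting. The experiment was done twice.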
A general note: A western blot detects proteins with antibodies after separation by electrophoresis.

For assay [7], the system named is MCF7. The experiment in a line: Down regulation of estrogen receptor alpha expression in human MCF7 cells at 100 nM after 24 hrs by immunofluorescence staining. In kind it is functional, cell-based. An outline of the steps:
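MCF-7 cells treated 24 h at 100 nM, untreated control; ERα shown by immunofluorescence with HC-20 antiserum, Texas Red labeling.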

The target of assay [8] is T1, Estrogen receptor (Homo sapiens). Briefly: Displacement of [3H]estradiol from human recombinant estrogen receptor alpha by radiometric assay relative to estradiol. A digest of the protocol:
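Purified recombinant human ERα; competition with [3H]E2 binding at 0 °C; inhibition curves give relative binding affinity (RBA).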
For orientation: Displacement assays read how much labelled ligand stays bound in the presence of the test substance.

Assay [9] has as its system MCF7. Briefly: Suppression of estradiol-induced down regulation of estrogen receptor alpha expression in human MCF7 cells at 1 uM after 24 hrs by Western blot analysis. In kind it is functional, cell-based. An outline of the steps:
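Western blot of ERα in MCF-7 cells after 24 h with compound at 1 µM, alone or with 10 nM E2; equal protein loading; experiment done twice.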

The subject of assay [10] is MCF7. Briefly: Suppression of estradiol-induced down regulation of estrogen receptor alpha expression in human MCF7 cells at 1 uM after 24 hrs by immunofluorescence staining. In kind it is functional, cell-based. A digest of the protocol:
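ERα immunofluorescence (HC-20 antiserum, Texas Red) in MCF-7 cells after 24 h with E2 at 1 nM and/or compound at 1 µM; untreated control included.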

Assay [11] concerns MCF7. The experiment in a line: Down regulation of estrogen receptor alpha expression in human MCF7 cells after 24 hrs by Western blot analysis in presence of 3,17beta-dihydroxy-11beta-[4,4,5,5,6,6,7,7-octafluoro-9-(4,4,5,5,5-pentafluoropentane-1-sulfinyl)nonyl]estra-1,3,5(10)-triene. In kind it is functional, cell-based. An outline of the steps:
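MCF-7 cells exposed 24 h to increasing concentrations, untreated cultures run in parallel; equal amounts of solubilized protein Western blotted for ERα; experiment done twice.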

Active and inactive are the calls of the source. No cut-off for these calls is given here.

As for `C[C@]12C[C@H](CCCCCCCCC[S+]([O-])CCCC(F)(F)C(F)(F)F)[C@@H]3c4ccc(O)cc4CC[C@H]3[C@@H]1CC[C@@H]2O` (stereo partly specified), the result (in [1]; in assay [2]; in assay [3]; in the assay with MCF7 [4]; in the assay with MCF7 [5]; in the assay with MCF7 [6]) was Active. Besides, the outcome in the assay on MCF7 [7] was Active. For the same compound, the relative binding affinity (RBA) in assay [8] worked out at 6.
Take `C[C@]12C[C@H](CCCC(F)(F)C(F)(F)C(F)(F)C(F)(F)CC[S+]([O-])CCCC(F)(F)C(F)(F)F)[C@@H]3c4ccc(O)cc4CC[C@H]3[C@@H]1CC[C@@H]2O` (stereo partly specified): the outcome (in assay [1]; in assay [2]; in the assay on MCF7 [5]; in the assay with MCF7 [9]; with MCF7 [10]) was Active. Besides, the result in the assay on MCF7 [7] and in the assay on MCF7 [11] was inactive. Further, the relative binding affinity (RBA) in [8] was found to be 2.
For the compound `C[C@]12CC[C@@H]3c4ccc(O)cc4C[C@@H](CCCCCCCCC[S+]([O-])CCCC(F)(F)C(F)(F)F)[C@H]3[C@@H]1CC[C@@H]2O` (stereo partly specified), the outcome with MCF7 [4], with MCF7 [5], with MCF7 [6] and with MCF7 [7] was Active. For the same compound, the relative binding affinity (RBA) in assay [8] amounted to 10.

The values above are taken from ChEMBL document CHEMBL1143370, “Effect of fluorination on the pharmacological profile of 11beta isomers of fulvestrant in breast carcinoma cells” (J Med Chem, 2009).
